From ChEMBL document CHEMBL4359825, “Synthesis of novel S-linked dihydroartemisinin derivatives and evaluation of their anticancer activity” (Eur J Med Chem, 2019)
Activity calls are given as the source filed them. The rule behind the calls is not given here.

How the values were obtained:
PC-3 [1] = assay: Induction of reactive oxygen species generation in human PC3 cells assessed as increase in intracellular ROS level at 3 to 10 uM incubated for 3 hrs by CM-H2DCFDA staining based fluorescence microscopy analysis; type: functional, cell-based
Procedure, shortened: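 Approx. 1×10^5 PC-3 cells per well treated 3 h at 3 or 10 μM; medium replaced with 10 μM CM-H2DCFDA for 30 min in dark at 37 °C, nuclei counterstained Hoechst 33342 (1 μg/mL) 15 min at room temperature; fluorescence microscopy, percentage ROS-producing cells scored versus vehicle.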

PC-3 [2] = assay: Antiproliferative activity against human PC3 cells assessed as reduction in cell viability at 1 to 10 uM incubated for 72 hrs by MTT assay; type: functional, cell-based
A549 = assay: Anticancer activity against human A549 cells assessed as cell viability measured after 72 hrs by MTT assay (reference value: 100 +/- 9.6 %); type: functional; design: concentration or dose not given beside the values
HepG2 [3] = assay: Anticancer activity against human HepG2 cells assessed as cell viability measured after 72 hrs by MTT assay (reference value: 100 +/- 6.5 %); type: functional; design: concentration or dose not given beside the values
A-431 = assay: Anticancer activity against human A431 cells assessed as reduction in cell viability measured after 72 hrs by MTT assay; type: functional, cell-based; conditions: A-431, 72 h
PC-3 [4] = assay: Upregulation of NOXA mRNA expression in human PC3 cells at 3 to 10 uM measured after 72 hrs by TRIzol dye based RT-PCR analysis; type: functional, cell-based
Procedure, shortened: (§1)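 PC-3 cells (1.25×10^5 per well) treated 72 h at 3 or 10 μM; total RNA by TRIzol, cDNA from 2 μg; SYBR real-time PCR, 95 °C 10 min then 40 cycles 95 °C 15 s/60 °C; Ct normalised to GAPDH, relative expression by 2^-ΔΔCt; three experiments.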

PC-3 [5] = assay: Cell cycle arrest in human PC3 cells assessed as accumulation at G0/G1 phase at 10 uM measured after 48 hrs by RNase/propidium iodide staining based flow cytometry analysis (reference value: 42.59 %); type: functional
PC-3 [6] = assay: Downregulation of E2F1 mRNA expression in human PC3 cells at 3 to 10 uM measured after 72 hrs by TRIzol dye based RT-PCR analysis; type: functional, cell-based
Procedure, shortened: (§2)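 PC-3 (1.25 × 10^5/well) treated 72 h with 3 or 10 μM. Total RNA extracted with TRIzol; cDNA made from 2 μg RNA. SYBR qPCR: 95 °C 10 min, then 40 cycles of 95 °C/60 °C. Expression normalised to GAPDH by 2^-ΔΔCt; three experiments.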

PC-3 [7] = assay: Antimigratory activity against human PC3 cells assessed as reduction in cell migration at 10 uM measured upto 24 hrs in presence of pan-caspase inhibitor Z-VAD-fmk by scratch wound healing assay; type: functional, cell-based
Procedure, shortened: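 PC-3 monolayers pretreated 2 h with pan-caspase inhibitor Z-VAD-FMK (10 μM) before scratching and treatment with test agent. Wound closure imaged by phase contrast at 0, 12 and 24 h.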

PC-3 [8] = assay: Antimigratory activity against human PC3 cells assessed as reduction in cell migration at 3 to 10 uM measured upto 24 hrs by scratch wound healing assay; type: functional, cell-based
Procedure, shortened: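 Wound healing: PC-3 seeded 3 × 10^5/well, grown to a monolayer at 37 °C, 5% CO2. Scratch made with a pipette tip, detached cells washed off, then 3 or 10 μM added.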

PC-3 [9] = assay: Cytotoxicity against human PC3 cells assessed as reduction in cell viability at 3 to 10 uM pretreated with NAC for 2 hrs followed by compound addition and measured after 72 hrs by MTT assay; type: functional, cell-based
Procedure, shortened: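 PC-3 cells in 96-well plates pretreated 2 h with N-acetyl cysteine (20 μM), then exposed to 3 or 10 μM test agent for 72 h. Viability read by MTT as in the standard protocol, absorbance 570 nm, relative to DMSO control. Three separate experiments.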

PC-3 [10] = assay: Downregulation of Pin1 expression in human PC3 cells at 3 to 10 uM measured after 72 hrs by Western blot analysis; type: functional, cell-based
Procedure, shortened: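 Western blot: PC-3 seeded 1.25 × 10^5/well, exposed to 0.1–10 μM for 72 h. Lysed in 2× SDS buffer and sonicated; 20–25 μg protein run on 12% SDS gel, transferred to PVDF, blocked in 5% BSA/TBST. Primary antibodies overnight, secondary 1 h; ECL detection, β-actin loading control.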

[11] = target: Peptidyl-prolyl cis-trans isomerase NIMA-interacting 1 (Homo sapiens) (UniProt Q13526); assay: Inhibition of proteasome mediated Pin1 in human PC3 cells at 10 uM measured after 72 hrs in presence of MG132; type: cell-based
HepG2 [12] = assay: Anticancer activity against human HepG2 cells assessed as reduction in cell viability measured after 72 hrs by MTT assay; type: functional, cell-based; conditions: HepG2, 72 h
PC-3 [13] = assay: Downregulation of BCL-xL mRNA expression in human PC3 cells at 3 to 10 uM measured after 72 hrs by TRIzol dye based RT-PCR analysis; type: functional, cell-based; procedure, shortened: as §2
PC-3 [14] = assay: Cell cycle arrest in human PC3 cells assessed as accumulation at S phase at 10 uM measured after 48 hrs by RNase/propidium iodide staining based flow cytometry analysis (reference value: 22.40 %); type: functional
PC-3 [15] = assay: Upregulation of p21 mRNA expression in human PC3 cells at 3 to 10 uM measured after 72 hrs by TRIzol dye based RT-PCR analysis; type: functional, cell-based; procedure, shortened: as §1
PC-3 [16] = assay: Anticancer activity against human PC3 cells assessed as cell viability measured after 72 hrs by MTT assay (reference value: 100 +/- 18.8 %); type: functional; design: concentration or dose not given beside the values
MDA-MB-231 = assay: Anticancer activity against human MDA-MB-231 cells assessed as reduction in cell viability measured after 72 hrs by MTT assay; type: functional, cell-based; conditions: MDA-MB-231, 72 h
LNCaP = assay: Anticancer activity against human LNCAP cells assessed as cell viability measured after 72 hrs by MTT assay (reference value: 100 +/- 5.0 %); type: functional; design: concentration or dose not given beside the values
PC-3 [17] = assay: Induction of cell death in human PC3 cells measured after 72 hrs by propidium iodide staining based flow cytometry analysis; type: functional
Procedure, shortened: (§3)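 PC-3 cells in six-well plates exposed to 3 or 10 μM for 72 h, 0.1% DMSO vehicle as control; cells harvested, PBS-washed, stained with propidium iodide (5 μg/mL) 20 min at 4 °C; percentage dead cells read by flow cytometry; t-test against vehicle.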

PC-3 [18] = assay: Induction of apoptosis in human PC3 cells assessed as decrease in mitochondrial membrane potential at 3 to 10 uM after 48 hrs by JC-1 staining based fluorescence microscopy analysis; type: functional, cell-based
Procedure, shortened: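 PC-3 cells exposed to 3 or 10 μM for 48 h, then stained with JC-1 (10 μM) for 30 min in the dark. Mitochondrial potential judged by red/green fluorescence under a fluorescence microscope.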

PC-3 [19] = assay: Cell cycle arrest in human PC3 cells assessed as accumulation at G2/M phase at 10 uM measured after 48 hrs by RNase/propidium iodide staining based flow cytometry analysis (reference value: 34.95 %); type: functional
PC-3 [20] = assay: Induction of cell death in human PC3 cells at 3 uM measured after 72 hrs by propidium iodide staining based flow cytometry analysis (reference value: 0.5 %); type: functional; procedure, shortened: as §3

Peptidyl-prolyl cis-trans isomerase NIMA-interacting 1 (Homo sapiens), sequence (Q13526 whole entry): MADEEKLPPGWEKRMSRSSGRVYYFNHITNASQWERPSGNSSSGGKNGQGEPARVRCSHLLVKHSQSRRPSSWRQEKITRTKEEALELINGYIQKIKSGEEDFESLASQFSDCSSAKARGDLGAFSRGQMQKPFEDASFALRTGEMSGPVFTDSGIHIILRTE

## COC(=O)Cc1ccc(S[C@@H]2O[C@@H]3O[C@@]4(C)CC[C@H]5[C@H](C)CC[C@@H]([C@H]2C)[C@@]35OO4)cc1
PC-3 [1]
  Activity: Active
PC-3 [2]
  Activity: Active
A549
  Activity: 68%
HepG2 [3]
  Activity: 50%
A-431
  IC50: 13.3 µM
PC-3 [4]
  Activity: Active
PC-3 [5]
  Activity: 53.71%
PC-3 [6]
  Activity: Active
PC-3 [7]
  inhibition: inactive
PC-3 [8]
  Activity: Active
PC-3 [9]
  Activity: inactive
PC-3 [10]
  Activity: Active
[11]
  inhibition: inactive
HepG2 [12]
  IC50: 6.08 µM
PC-3 [13]
  Activity: Active
PC-3 [14]
  Activity: 13.21%
PC-3 [15]
  Activity: Active
PC-3 [16]
  Activity: 28%
MDA-MB-231
  IC50: 9.03 µM
LNCaP
  Activity: 38%
PC-3 [17]
  Activity: Dose-dependent effect
PC-3 [18]
  Activity: Active
PC-3 [19]
  Activity: 32.19%
PC-3 [20]
  Activity: 26.3%
